Series [1] in a line: PK study after i.v. administration in rats. The class given is in vivo. To be noted: rat, plasma, iv, 90 nmol/kg.
The nature of series [2]: Fraction unbound in plasma. It counts as in vitro ADME.
Series [3] in a line: Estimation of solubility Cs by fitting PBPK model to total lung concentrations. It counts as in vivo. To be noted: rat, inhaled, 11.3 nmol/kg. Put shortly: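 Fit of the whole-body PBPK model with lung disposition to total lung concentrations in rats after nose-only inhalation (lung deposited dose 11.3 nmol/kg). Fitting used nonlinear least squares (Levenberg–Marquardt). The starting value came from an exhaustive sum-of-squares search over a broad range, then 300 candidates within ±200 nM of the best solution. Particle dissolution followed the Nernst–Brunner equation; all other inputs were fixed.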

A short description of series [4]: Unbound lung volume of distribution. The class given is in vitro ADME.
A short description of series [5]: logD7.4. The class given is physicochemical. To be noted: pH 7.4.
Series [6] in a line: In vitro apparent permeability across CaCo2-monolayers. To be noted: human, Caco-2. The class given is in vitro ADME. On the technique in general: Passage across Caco-2 layers is used to estimate intestinal permeability.
Series [7] deals with T1, glucocorticoid receptor (Rattus norvegicus, UniProt P06536).
T1 sequence (P06536 1-795): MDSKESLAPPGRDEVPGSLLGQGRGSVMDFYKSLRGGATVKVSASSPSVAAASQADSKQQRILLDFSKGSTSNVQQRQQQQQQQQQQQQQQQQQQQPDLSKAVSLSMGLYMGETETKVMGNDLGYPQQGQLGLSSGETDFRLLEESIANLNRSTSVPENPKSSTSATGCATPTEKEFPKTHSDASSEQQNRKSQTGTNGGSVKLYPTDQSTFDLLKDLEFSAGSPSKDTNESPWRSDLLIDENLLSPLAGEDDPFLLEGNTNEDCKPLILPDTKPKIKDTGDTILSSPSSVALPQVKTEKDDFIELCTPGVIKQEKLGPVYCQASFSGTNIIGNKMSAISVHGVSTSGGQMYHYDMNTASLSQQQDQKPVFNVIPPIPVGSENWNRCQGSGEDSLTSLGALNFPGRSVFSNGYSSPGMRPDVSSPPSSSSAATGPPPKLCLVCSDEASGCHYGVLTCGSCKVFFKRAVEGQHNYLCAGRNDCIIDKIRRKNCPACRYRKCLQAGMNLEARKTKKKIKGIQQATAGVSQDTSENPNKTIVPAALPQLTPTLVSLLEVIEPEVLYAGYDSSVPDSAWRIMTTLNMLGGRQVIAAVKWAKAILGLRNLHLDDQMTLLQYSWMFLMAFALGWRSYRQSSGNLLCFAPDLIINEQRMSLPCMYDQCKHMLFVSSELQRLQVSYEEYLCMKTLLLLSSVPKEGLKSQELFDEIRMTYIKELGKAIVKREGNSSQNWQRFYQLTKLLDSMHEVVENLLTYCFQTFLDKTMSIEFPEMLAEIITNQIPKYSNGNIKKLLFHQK
Nature of the series: In vivo glucocorticoid receptor occupancy study. To be noted: iv, read-out: Observed receptor occupancy.

Converted amounts (≈) assume the structure as drawn.

Broadly, the clearance is the volume of plasma or blood freed of the substance per unit of time. The low end stands for inefficient removal, the high end for efficient removal. The Vd is the apparent volume that relates the amount in the body to the concentration in plasma or blood. High values mean wide distribution into tissue, low ones little distribution into tissue. Broadly, the fraction unbound is the share of the substance not bound to proteins or other matrix. Broadly, the solubility is the concentration that dissolves in the medium under given conditions. By logD is commonly meant lipophilicity at a set pH, counting ionised and neutral species. A high value points to higher lipophilicity. A word on the Papp: it is the rate of passage across a membrane or cell layer, normalised by area and donor concentration. In turn, `CCC(=O)O[C@]1(C(=O)SCF)[C@H](C)C[C@H]2[C@@H]3C[C@H](F)C4=CC(=O)C=C[C@]4(C)[C@@]3(F)[C@@H](O)C[C@@]21C` [fluticasone propionate] showed a clearance in series [1] (CLP (plasma clearance)) of 182 mL/min/kg. For the same molecule, the Vd in series [1] (Vdss (volume of distribution at steady state)) was 12.5 L/kg. Also, in series [2], the fraction unbound came to 0.016. Also, in series [3], the solubility was 4.53 µM (≈ 2.27 µg/mL). Also, the “Vu,lung (unbound lung volume of distribution)” value in series [4] worked out at 213.4 mL/g lung tissue. The same molecule returned a logD in series [5] of 4.2. Moreover, the Papp in series [6] is 46.9 ×10⁻⁶ cm/s. For the same molecule, in series [7], the receptor occupancy at 0.02 µmol/kg came out at 27 ± 9.7% and the receptor occupancy at 0.75 µmol/kg was determined as 100 ± 3.5%.
